Experimental data published in ChEMBL document CHEMBL5247599, “New β-arylchalcogeno amines with procognitive properties targeting Carbonic Anhydrases and Monoamine Oxidases” (Eur J Med Chem, 2022).
pIC50: −log10 of the molar value. Calls of active or inactive are those of the source. No cut-off for these calls is given here.

How the values were obtained:
[1] = target: Carbonic anhydrase 12 (Homo sapiens) (UniProt O43570); experiment: Binding affinity to human CA12 by phenol red dye based stopped flow CO2 hydration assay; settings: filed as activator
Summary of the method: (§1)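 Purified recombinant human CA isoforms. CA-catalysed CO2 hydration was followed by stopped-flow with phenol red at 557 nm, taking initial rates over 10–100 s from at least six traces of the first 5–10% of reaction. Uncatalysed rates were subtracted. Activator stocks were 0.1 mM in deionised water, diluted down to 0.1 nM in assay buffer. K_A came from non-linear least-squares Michaelis–Menten fitting.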

Mus musculus [2] = experiment: Ex vivo activation of C57Bl6 mouse cortex homogenate CA assessed as increase in protein activity at 50 nmol/uL, icv measured after 30 mins by stopped flow spectrophotometric method; type: functional, organism-based
Summary of the method: (§2)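 Adult male C57Bl6 mice with lateral-ventricle cannulae received 5 µL at 1 µL/min. After 30 min, cortex and hippocampus were dissected on ice, homogenised in 20 mM Hepes pH 7.5 and spun at 20000g for 30 min. Stopped-flow CO2 hydration used 0.2 mM phenol red (557 nm), 20 mM NaClO4, 20°C and 1.7–17 mM CO2. Activity is expressed as % of vehicle mean; 6 mice/group.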

Mus musculus [3] = experiment: Pro-cognitive activity in C57Bl6 mouse assessed as attenuation of long-term memory deficit by measuring increase in exploration time for novel object by measuring discrimination index at 25 nmol/uL, icv measured after 48 hrs by novel object recognition test; type: functional
[4] = target: T1, Amine oxidase [flavin-containing] A (Homo sapiens, UniProt P21397); experiment: Inhibition of human recombinant MAO-A assessed as inhibition of 4-hydroxyquinoline formation using kynuramine as substrate by fluorescence spectrophotometry analysis
T1 sequence (P21397 whole entry): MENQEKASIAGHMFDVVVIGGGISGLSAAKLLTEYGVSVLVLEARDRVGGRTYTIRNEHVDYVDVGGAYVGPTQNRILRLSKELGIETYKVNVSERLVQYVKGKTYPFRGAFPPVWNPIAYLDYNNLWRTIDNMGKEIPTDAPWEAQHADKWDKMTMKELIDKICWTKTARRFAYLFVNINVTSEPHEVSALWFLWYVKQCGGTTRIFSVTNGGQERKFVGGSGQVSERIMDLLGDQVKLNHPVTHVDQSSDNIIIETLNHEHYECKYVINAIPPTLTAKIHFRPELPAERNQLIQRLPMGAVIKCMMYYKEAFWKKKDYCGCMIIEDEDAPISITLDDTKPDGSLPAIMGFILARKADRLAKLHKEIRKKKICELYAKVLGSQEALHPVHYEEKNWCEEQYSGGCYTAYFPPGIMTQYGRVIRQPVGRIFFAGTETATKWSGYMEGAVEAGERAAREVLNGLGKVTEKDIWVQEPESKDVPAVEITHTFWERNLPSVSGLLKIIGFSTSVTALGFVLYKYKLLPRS
Summary of the method: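 Recombinant human MAO-A with kynuramine as substrate. The 4-hydroxyquinoline product was quantified by fluorescence spectrophotometry, and IC50 values were determined.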

[5] = target: Carbonic anhydrase 6 (Homo sapiens) (UniProt P23280); experiment: Binding affinity to human CA6 by phenol red dye based stopped flow CO2 hydration assay; summary of the method: as §1
[6] = target: Carbonic anhydrase 7 (Homo sapiens) (UniProt P43166); experiment: Binding affinity to human CA7 by phenol red dye based stopped flow CO2 hydration assay; settings: filed as activator; summary of the method: as §1
[7] = target: Carbonic anhydrase 14 (Homo sapiens) (UniProt Q9ULX7); experiment: Binding affinity to human CA14 by phenol red dye based stopped flow CO2 hydration assay; settings: filed as activator; summary of the method: as §1
Mus musculus [8] = experiment: Pro-cognitive activity in C57Bl6 mouse assessed as attenuation of long-term memory deficit by measuring increase in exploration time for novel juvenile by measuring discrimination index at 50 nmol/uL, icv measured after 48 hrs by novel object recognition test; type: functional
Summary of the method: (§3)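 Social recognition in adult male C57Bl6 mice with intracerebroventricular cannulae. Habituation was 10 min with two empty cups. Twenty-four hours later, a novel 3–4-week-old juvenile was placed under one cup for 10 min of exploration, followed immediately by a 5 µL infusion at 1 µL/min. Retention 48 h later offered familiar versus novel juvenile, scoring snout-to-cup contact. DI = (tN−tF)/(tN+tF).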

[9] = target: Carbonic anhydrase 5B, mitochondrial (Homo sapiens) (UniProt Q9Y2D0); experiment: Binding affinity to human CA5b by phenol red dye based stopped flow CO2 hydration assay; settings: filed as activator; summary of the method: as §1
[10] = target: Carbonic anhydrase 9 (Homo sapiens) (UniProt Q16790); experiment: Binding affinity to human CA9 by phenol red dye based stopped flow CO2 hydration assay; summary of the method: as §1
[11] = target: Carbonic anhydrase 13 (Homo sapiens) (UniProt Q8N1Q1); experiment: Binding affinity to human CA13 by phenol red dye based stopped flow CO2 hydration assay; settings: filed as activator; summary of the method: as §1
[12] = Toxicity in overnight fasted C57Bl6 mouse assessed as reduction in food intake at 50 nmol/uL administered directly into lateral ventricle measured for 2 hrs; settings: in vivo, icv_or_intrathecal
Summary of the method: (§4)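 Overnight-fasted male C57Bl6 mice received a lateral-ventricle infusion. Food was presented 30 min later, and intake was recorded at 0.5 h intervals over 2 h as cumulative consumption corrected for body weight; n = 8–9 per group.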

Mus musculus [13] = experiment: Pro-cognitive activity in C57Bl6 mouse assessed as attenuation of long-term memory deficit by measuring increase in exploration time for novel object at 25 nmol/uL, icv measured after 24 hrs by novel object recognition test; type: functional, organism-based
Summary of the method: (§5)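 Novel object recognition in adult male C57Bl6 mice. Habituation was 10 min in an empty arena. Twenty-four hours later, mice explored two identical objects for 5 min, then received an immediate 5 µL lateral-ventricle infusion at 1 µL/min. A 5-min retention test with one familiar and one novel object followed 24 h later. Scores were % exploration time and DI = (tN−tF)/(tN+tF).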

[14] = target: Carbonic anhydrase 5A, mitochondrial (Homo sapiens) (UniProt P35218); experiment: Binding affinity to human CA5a by phenol red dye based stopped flow CO2 hydration assay; settings: filed as activator; summary of the method: as §1
[15] = target: Carbonic anhydrase 3 (Homo sapiens) (UniProt P07451); experiment: Binding affinity to human CA3 by phenol red dye based stopped flow CO2 hydration assay; settings: filed as activator; summary of the method: as §1
[16] = target: Carbonic anhydrase 2 (Homo sapiens) (UniProt P00918); experiment: Binding affinity to human CA2 by phenol red dye based stopped flow CO2 hydration assay; summary of the method: as §1
Mus musculus [17] = experiment: Pro-cognitive activity in C57Bl6 mouse assessed as attenuation of long-term memory deficit by measuring increase in exploration time for novel object by measuring discrimination index at 50 nmol/uL, icv measured after 24 hrs by novel object recognition test; type: functional; summary of the method: as §5
Mus musculus [18] = experiment: Pro-cognitive activity in C57Bl6 mouse assessed as attenuation of long-term memory deficit by measuring increase in exploration time for novel juvenile at 25 nmol/uL, icv measured after 48 hrs by novel object recognition test; type: functional, organism-based
Summary of the method: (§6)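 Male adult C57Bl6 mice (8–9 weeks), lateral-ventricle cannula implanted 7 days earlier. Social recognition: 10-min habituation to arena with two empty cups; 24 h later 10-min acquisition with an unfamiliar juvenile (3–4 weeks) under one wire cup. Immediately after, 5 µL i.c.v. infusion at 1 µL/min. Retention at 48 h with familiar and novel juvenile; percentage time exploring each cup (snout-to-cup contact).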

[19] = target: Carbonic anhydrase 1 (Homo sapiens) (UniProt P00915); experiment: Binding affinity to human CA1 by phenol red dye based stopped flow CO2 hydration assay; summary of the method: as §1
[20] = Toxicity in C57Bl6 mouse assessed as reduction in distance travel at 50 nmol/uL administered directly into lateral ventricle by open field test; settings: in vivo, icv_or_intrathecal
Summary of the method: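 Cannulated adult male C57Bl6 mice were placed in a 60×70 cm open-field arena 30 min after a 5 µL lateral-ventricle infusion. Total distance travelled over a 5-min session was recorded by overhead video tracking.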

Mus musculus [21] = experiment: Pro-cognitive activity in C57Bl6 mouse assessed as attenuation of long-term memory deficit by measuring increase in exploration time for novel juvenile at 50 nmol/uL, icv measured after 48 hrs by novel object recognition test; type: functional, organism-based; summary of the method: as §6
[22] = target: Carbonic anhydrase 4 (Homo sapiens) (UniProt P22748); experiment: Binding affinity to human CA4 by phenol red dye based stopped flow CO2 hydration assay; settings: filed as activator; summary of the method: as §1
Mus musculus [23] = experiment: Ex vivo activation of C57Bl6 mouse hippocampus homogenate CA assessed as increase in protein activity at 50 nmol/uL, icv measured after 30 mins by stopped flow spectrophotometric method; type: functional, organism-based; summary of the method: as §2
Mus musculus [24] = experiment: Pro-cognitive activity in C57Bl6 mouse assessed as attenuation of long-term memory deficit by measuring increase in exploration time for novel object at 50 nmol/uL, icv measured after 24 hrs by novel object recognition test; type: functional, organism-based
Summary of the method: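 Male adult C57Bl6 mice (8–9 weeks), lateral-ventricle cannula implanted one week before. 10-min habituation to empty open-field arena; 24 h later, 5-min acquisition with two identical objects, followed immediately by 5 µL i.c.v. infusion at 1 µL/min. 5-min retention test 24 h after acquisition with one familiar and one novel object; percentage exploration time per object, two-way ANOVA with Bonferroni.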

Mus musculus [25] = experiment: Pro-cognitive activity in C57Bl6 mouse assessed as attenuation of long-term memory deficit by measuring increase in exploration time for novel juvenile by measuring discrimination index at 25 nmol/uL, icv measured after 48 hrs by novel object recognition test; type: functional; summary of the method: as §3
[26] = Toxicity in overnight fasted C57Bl6 mouse assessed as reduction in food intake at 50 nmol/uL administered directly into lateral ventricle measured for 30 mins; settings: in vivo, icv_or_intrathecal, 0.5 h; summary of the method: as §4

Chain of Carbonic anhydrase 13 (Homo sapiens) (Q8N1Q1 whole entry, looked up): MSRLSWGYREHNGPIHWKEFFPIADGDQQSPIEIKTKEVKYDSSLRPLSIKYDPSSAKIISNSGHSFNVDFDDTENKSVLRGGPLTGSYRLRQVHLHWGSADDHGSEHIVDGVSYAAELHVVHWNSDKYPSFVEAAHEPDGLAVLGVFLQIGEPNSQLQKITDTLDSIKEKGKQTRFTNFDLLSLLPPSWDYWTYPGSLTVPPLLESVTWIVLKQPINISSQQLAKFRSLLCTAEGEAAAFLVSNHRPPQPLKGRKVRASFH
Chain of Carbonic anhydrase 5B, mitochondrial (Homo sapiens) (Q9Y2D0 whole entry): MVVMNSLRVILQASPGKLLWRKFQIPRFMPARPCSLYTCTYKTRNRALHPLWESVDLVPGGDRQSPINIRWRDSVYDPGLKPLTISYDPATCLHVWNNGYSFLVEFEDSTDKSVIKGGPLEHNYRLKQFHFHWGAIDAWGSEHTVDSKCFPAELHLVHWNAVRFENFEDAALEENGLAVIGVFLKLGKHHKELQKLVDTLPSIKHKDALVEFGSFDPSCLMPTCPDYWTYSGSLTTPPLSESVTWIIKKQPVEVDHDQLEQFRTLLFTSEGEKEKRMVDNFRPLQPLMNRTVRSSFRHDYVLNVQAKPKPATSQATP
Chain of Carbonic anhydrase 6 (Homo sapiens) (P23280 whole entry): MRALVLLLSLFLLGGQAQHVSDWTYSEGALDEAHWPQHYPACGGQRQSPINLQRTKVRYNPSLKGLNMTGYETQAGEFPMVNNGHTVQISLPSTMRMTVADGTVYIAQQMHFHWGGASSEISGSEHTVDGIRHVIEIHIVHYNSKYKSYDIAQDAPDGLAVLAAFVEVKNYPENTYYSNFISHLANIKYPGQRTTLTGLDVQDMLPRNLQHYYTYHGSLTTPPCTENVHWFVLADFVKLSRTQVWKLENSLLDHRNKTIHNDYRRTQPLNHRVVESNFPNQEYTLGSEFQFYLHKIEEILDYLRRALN
Chain of Carbonic anhydrase 12 (Homo sapiens) (O43570 whole entry, canonical isoform): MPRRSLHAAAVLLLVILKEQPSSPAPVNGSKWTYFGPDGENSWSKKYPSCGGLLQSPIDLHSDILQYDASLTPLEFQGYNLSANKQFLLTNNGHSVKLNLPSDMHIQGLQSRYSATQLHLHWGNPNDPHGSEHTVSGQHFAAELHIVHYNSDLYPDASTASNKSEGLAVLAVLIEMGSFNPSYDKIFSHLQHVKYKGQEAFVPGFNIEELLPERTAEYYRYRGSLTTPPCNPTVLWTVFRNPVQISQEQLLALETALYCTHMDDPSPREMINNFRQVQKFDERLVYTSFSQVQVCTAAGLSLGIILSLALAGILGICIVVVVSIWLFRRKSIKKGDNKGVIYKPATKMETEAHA
Chain of Carbonic anhydrase 4 (Homo sapiens) (P22748 whole entry): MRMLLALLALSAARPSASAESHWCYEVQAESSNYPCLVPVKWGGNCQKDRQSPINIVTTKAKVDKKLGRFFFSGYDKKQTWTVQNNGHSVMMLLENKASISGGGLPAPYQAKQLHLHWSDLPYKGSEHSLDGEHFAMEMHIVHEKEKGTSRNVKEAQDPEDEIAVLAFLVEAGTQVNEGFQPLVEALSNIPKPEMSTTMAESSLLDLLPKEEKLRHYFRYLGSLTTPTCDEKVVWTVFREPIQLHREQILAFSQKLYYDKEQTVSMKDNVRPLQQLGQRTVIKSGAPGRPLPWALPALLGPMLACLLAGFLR
Chain of Carbonic anhydrase 3 (Homo sapiens) (P07451 whole entry): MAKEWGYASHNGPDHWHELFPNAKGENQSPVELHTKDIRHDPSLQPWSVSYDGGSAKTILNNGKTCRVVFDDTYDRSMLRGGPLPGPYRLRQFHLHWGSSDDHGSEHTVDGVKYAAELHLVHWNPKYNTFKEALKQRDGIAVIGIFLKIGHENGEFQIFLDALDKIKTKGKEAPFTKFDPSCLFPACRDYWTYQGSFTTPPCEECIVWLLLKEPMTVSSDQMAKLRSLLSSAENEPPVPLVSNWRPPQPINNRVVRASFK
Chain of Carbonic anhydrase 14 (Homo sapiens) (Q9ULX7 whole entry): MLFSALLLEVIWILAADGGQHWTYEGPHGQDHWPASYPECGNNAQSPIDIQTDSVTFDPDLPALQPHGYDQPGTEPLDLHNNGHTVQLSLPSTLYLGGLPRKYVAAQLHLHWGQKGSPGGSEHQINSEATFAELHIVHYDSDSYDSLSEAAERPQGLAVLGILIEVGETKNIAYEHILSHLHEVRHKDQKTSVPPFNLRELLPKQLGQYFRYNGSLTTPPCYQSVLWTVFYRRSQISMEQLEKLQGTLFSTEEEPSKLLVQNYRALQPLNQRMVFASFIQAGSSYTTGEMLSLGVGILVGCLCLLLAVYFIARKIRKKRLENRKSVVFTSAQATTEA
Chain of Carbonic anhydrase 1 (Homo sapiens) (P00915 2-261 limits assumed): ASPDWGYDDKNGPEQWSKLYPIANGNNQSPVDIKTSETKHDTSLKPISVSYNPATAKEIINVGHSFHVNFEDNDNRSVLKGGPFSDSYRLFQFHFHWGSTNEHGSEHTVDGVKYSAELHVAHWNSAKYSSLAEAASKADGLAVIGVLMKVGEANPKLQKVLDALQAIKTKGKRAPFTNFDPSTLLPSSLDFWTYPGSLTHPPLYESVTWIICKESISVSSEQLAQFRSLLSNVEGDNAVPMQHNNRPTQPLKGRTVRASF
Chain of Carbonic anhydrase 7 (Homo sapiens) (P43166 whole entry): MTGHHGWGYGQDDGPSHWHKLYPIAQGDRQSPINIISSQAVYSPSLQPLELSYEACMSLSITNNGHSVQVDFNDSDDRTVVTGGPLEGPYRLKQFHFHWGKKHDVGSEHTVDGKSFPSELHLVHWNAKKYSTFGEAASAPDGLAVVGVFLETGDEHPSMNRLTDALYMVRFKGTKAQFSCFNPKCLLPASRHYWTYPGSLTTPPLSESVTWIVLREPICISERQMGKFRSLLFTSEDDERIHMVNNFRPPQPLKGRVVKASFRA
Chain of Carbonic anhydrase 5A, mitochondrial (Homo sapiens) (P35218 whole entry): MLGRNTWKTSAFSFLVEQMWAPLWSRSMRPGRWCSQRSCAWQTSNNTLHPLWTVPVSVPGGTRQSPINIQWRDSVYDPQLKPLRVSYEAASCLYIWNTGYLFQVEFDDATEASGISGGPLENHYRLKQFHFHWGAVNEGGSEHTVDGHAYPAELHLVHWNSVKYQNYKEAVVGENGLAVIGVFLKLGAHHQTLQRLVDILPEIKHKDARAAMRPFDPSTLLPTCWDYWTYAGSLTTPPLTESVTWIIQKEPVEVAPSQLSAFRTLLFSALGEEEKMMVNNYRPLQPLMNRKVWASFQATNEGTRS

Compound	Ka [1]	Ka [6]	Ka [7]	Ka [9]	Ka [11]	Activity [12]	Ka [14]	Ka [15]	Ka [16]	Activity [20]	Ka [22]	other results
CC(N)C[Se]c1ccccc1 (stereo not given)	59.5 µM	20.6 µM	9.9 µM	26.3 µM	58.6 µM	Non-Toxic	14.7 µM	14.3 µM	> 100 µM	Non-Toxic	8.6 µM	Activity (Mus musculus [2]): Active; Activity_index (Mus musculus [3]): 0.006; pIC50 [4]: 5.01; Ka ([5]; filed as activator): 57.2 µM; Activity_index (Mus musculus [8]): 0.156; Ka ([10]; filed as activator): 49.6 µM; Activity (Mus musculus [13]): inactive; Activity_index (Mus musculus [17]): 0.206; Activity (Mus musculus [18]): inactive; Ka ([19]; filed as activator): 9.9 µM; Activity (Mus musculus [21]): Active; Activity (Mus musculus [23]): Active; Activity (Mus musculus [24]): Active; Activity_index (Mus musculus [25]): 0.011
CC(N)Cc1ccccc1 (stereo not given) [AMPHETAMINE]	0.64 µM	0.91 µM	9.15 µM	2.56 µM	24.1 µM	Toxic	0.81 µM	87.7 µM	> 150 µM	Toxic	0.094 µM	Ka [5]: > 150 µM; Ka [10]: > 150 µM; Activity [26]: Toxic; Ka [19]: > 150 µM
